HSF1 inh = HSF1 inhibition | activity change, negative = inhibition, % at 7.5 µM (by protocol) | NIH3T3-HGL HSE-luciferase, MG132-induced, luminescence 8 h; hits give low values | AID 2098 | 300,000 tested, 0.77% active;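 active = more than half of replicate wells show activity change below -50%, luminescence cut by over half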;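 also: luciferase reports HSF-1 transcriptional activity via heat shock element; 0% = median of DMSO wells and -100% = zero luminescence signal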
HCV core dimer = HCV core protein dimerization inhibition; TR-FRET GST/Flag-core106 dimerization, 1536-well; inhibition, % at 5 µM; 300,000 tested, 0.33% active; AID 1899;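 active = inhibition above the mean of all tested compounds plus 3 SD, set per screening campaign, cut at about 45% in these data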
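System: GST/Flag-tagged HCV core106 proteins. Incubation: compound-protein-antibody incubation 4 h at 22.5 °C. Technique: HTRF with 340 nm excitation, 617/671 nm emission. Medium: KF-containing HEPES buffer, pH 7.45, DTT, CHAPS, BSA. Read-out: inhibition (%) from 671 over 617 nm ratio. Also added: Eu(K)-anti-GST 90 ng/mL plus XL665-anti-Flag 1 µg/mL.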
HCV NS3 hel inh = inhibitors of Hepatitis C virus NS3 helicase. NS3 helicase DNA unwinding, Cy5 molecular beacon fluorescence. inhibition, % at 10.9 µM. 290,000 tested, 0.56% active. AID 1800;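 active = inhibition above the mean of all tested compounds plus 3 SD, set per campaign, cut at about 35% in these data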;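 also: 0% = DMSO wells and 100% = thioflavine S control wells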
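Compound dosing – single dose, 10.9 µM nominal final, DMSO 0.8% final · System – NS3 helicase fragment of HCV · Buffer or medium – MOPS pH 6.5, MgCl2, DTT, Tween20, BSA · Signal – Cy5 beacon fluorescence read at start and 1 h · Also added – annealed dual-labelled DNA beacon duplex, ATP-started · Schedule – 1 h at 25 °C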
HSF-1 act = increases HSF-1 driven luciferase reporter signal; NIH3T3-HGL HSF-1 luciferase reporter, MG132, 8 h; 100% = twice DMSO control signal; activation, % at 9 µM; 300,000 tested, 1.7% active;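 active = mean replicate activation of at least 50% with a set share of replicates each reaching 50%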;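 also: 0% = median of the neutral control wells and 100% = twice that signal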
FID counter = displaces DNA intercalator in HCV helicase counter-screen. inhibition, % at 7.9 µM. DNA fluorescent intercalator displacement, fluorescence. AID 1845. 290,000 tested, 0.17% active; in the data active = inhibition above about 37%;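 also: 0% = vehicle and 100% = reference compound; higher means more ethidium bromide displaced from hairpin DNA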
HSP90 refold inh = blocks HSP90-mediated luciferase refolding in reticulocyte lysate; Rabbit reticulocyte lysate, luciferase refolding luminescence, 3 h; inhibition, % at 5.6 µM; 290,000 tested, 0.91% active; AID 1789;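 active = inhibition above the screen-wide mean plus 3 SD, computed separately per campaign, cut at about 16% in these data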;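 also: 0% = DMSO wells and 100% = 60 µM geldanamycin wells; inhibitors lower the luminescence because luciferase stays unfolded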
The depositor's hits bear a star; . = not tested or not shown. In the library only some 3.9% were active in any assay of this set; here they are far more common.

SMILES | HSF1 inh | HCV core dimer | HCV NS3 hel inh | HSF-1 act | FID counter | HSP90 refold inh
O=C(O)c1cccc(NC(=S)N/N=C/c2cccnc2)c1 | -60* | 1 | -17 | -62 | -2 | -2
COc1cccc(NC(=O)CNC(=O)c2ccc(C)o2)c1 | 0 | -1 | 7 | 3 | -4 | 3
CCCc1cc(C(=O)NC2CCCN(Cc3ccccc3F)C2)no1 (stereo unspecified) | 1 | 1 | 3 | 2 | -10 | -5
Cc1ccc(NC(=O)CN(C)C(=O)Cn2ncc(Cl)c(Cl)c2=O)cc1 | 29 | 19 | 6 | 52* | -7 | 0
Cc1ccc(NC(=O)COC(=O)Cn2cnc3ccccc32)cc1S(=O)(=O)N(C)C | -83* | -3 | 0 | -85 | -8 | -1
COc1ccccc1CNCC(c1ccccc1)c1ccccc1 | 25 | 0 | -22 | 61* | 13 | -4
NC(=O)c1ccc[n+](CC(=O)OCCC23CC4CC(CC(C4)C2)C3)c1 | -70* | 6 | -11 | -76 | 11 | 1
CCc1c(C)sc(NC(=O)c2cccs2)c1C#N | 7 | -11 | -2 | 2 | 0 | -6
O=C(CCS(=O)(=O)c1ccc(Br)cc1)NCc1cccs1 | -1 | 6 | 6 | 3 | -1 | 17*
CC(C)CC[n+]1ccn(-c2nc3ccccc3nc2[N-]S(=O)(=O)c2ccccc2)c1 | -3 | 2 | -2 | -3 | -28 | 4
Cc1ccc(S/C=C\C(=O)c2ccccc2)cc1 | 85 | 9 | -7 | 118* | -2 | 7
Cc1nn(-c2ccccc2)c(C)c1/C=N/NC(=O)CSc1nnc(SCc2ccc(Cl)cc2)s1 | 37 | 23 | -10 | 68* | -6 | -1
CCOC(=O)C(=Cc1ccc(Br)cc1)C(=O)OCC | 113 | . | -5 | 148* | -15 | 6
CC1(C)CC2CC(C)(CN2C(=S)Nc2ccccc2F)C1 (stereo unspecified) | 7 | -2 | 4 | 0 | -6 | 3
O=C(CCN1CCC(c2ccc(Cl)s2)=N1)c1ccc(Cl)s1 | 7 | -5 | 5 | 16 | -4 | 0
COc1ccc2occ(C(=O)c3cccs3)c2c1 | 36 | 1 | 2 | 78* | -8 | -4
CC(C)(C)c1csc(N/N=C/c2ccc(O)cc2)n1 | 16 | -4 | -18 | 44 | 0 | -3
Cc1c(Cl)cccc1NC(=O)Nc1cccnc1 | -5 | 4 | 7 | -3 | -2 | -2
O=C(NCc1ccco1)c1ccc(COc2cc(Cl)ccc2Cl)cc1 | 31 | 3 | 0 | 76* | -8 | -4
CC1=NN(c2ccccc2)C(=O)/C1=C/C=C/c1ccccc1 | 6 | 12 | 9 | 10 | 1 | -3
C=CCSc1nc(-c2ccc(OC)cc2)c(C#N)c(=O)n1CC=C | 20 | . | -14 | 65* | -17 | -1
COc1ccccc1CNC(=O)CSc1ccc(C(=O)Nc2ccccc2OC)cc1[N+](=O)[O-] | 5 | 25 | 4 | 11 | -4 | 4
COc1ccc(NC(=O)c2cccs2)cc1C(=O)N1CCN(c2ccccc2)CC1 | 6 | 16 | -4 | 23 | -49 | -5
CCc1ccc(-c2nc(CS(=O)CC(=O)NCc3cccnc3)c(C)o2)cc1 (stereo unspecified) | -74* | 15 | 4 | -78 | -12 | -3
O=[N+]([O-])c1nn(-c2ccc3c(c2)OCCO3)n(O)c1=NCc1ccc(F)cc1 | 23 | 2 | 16 | 54* | -1 | 3
SMILES | HSF1 inh | HCV core dimer | HCV NS3 hel inh | HSF-1 act | FID counter | HSP90 refold inh
O=C(O)c1ccc(CSc2nnnn2-c2ccc(F)cc2)cc1 | 0 | 5 | 5 | -2 | -11 | -5
COC(=O)c1c(NC(=O)C(=O)N2CCCC2)sc2c1CC(C)(C)OC2 | -5 | -7 | 3 | -5 | -44 | 3
O=C(N/N=C/C(Br)=C/c1ccccc1)NC1CCCCC1 | 46 | -1 | 5 | 58* | -17 | 1
O=C(C1=C(c2ccccc2)C(=O)c2ccccc2C1=O)c1ccccc1 | 55 | . | -2 | 82* | 5 | 74*
Cc1nnc(SCC(=O)Nc2ccc(-c3nc4ccccc4s3)cc2)s1 | 27 | 4 | -6 | 17 | -1 | -6
O=C(CCCc1ccccc1)Nc1cccc([N+](=O)[O-])c1 | 4 | 5 | -11 | 16 | 9 | -5
O=C(CCc1nnc(CCCc2ccccc2)o1)NC(C1CC1)C1CC1 | 35 | -2 | 3 | 65* | -20 | 1
CCOC(=O)CC1NCCc2c1[nH]c1ccc(OC)cc21 (stereo unspecified) | 16 | -11 | 10 | 58* | 5 | 5
Cc1cc(NC(=O)CSCC(=O)N(C)Cc2cccc(Cl)c2)no1 | 3 | -1 | . | 0 | . | .
CCCc1nnc(NC(=O)CCC(=O)N2CCN(S(=O)(=O)c3ccc(F)cc3)CC2)s1 | -86* | 2 | 1 | -88 | -22 | 0
Cc1ccc(NC(=O)c2sc3nc(C)cc(C)c3c2N)cc1 | 14 | 0 | 5 | 23 | -13 | -3
Fc1ccc(OCc2cc(-c3ccccc3)no2)cc1 | 26 | -7 | 1 | 51* | -8 | 4
COc1cccc(N2CCN(c3ccc4nnc(CCC(=O)Nc5ccc(OC)c(OC)c5)n4n3)CC2)c1 | -4 | 11 | -4 | 10 | -54 | -5
O=C1c2ccccc2-c2onc3ccc(N4CCCC4)c1c23 | 59 | . | 16 | 93* | 47* | 0
CCn1c2ccccc2c2cc(/C=N/NC(=O)c3cccc(C)c3)ccc21 | 2 | 48* | 1 | 8 | -3 | 4
CC(C)(C)NC(=O)C(c1ccncc1)N(Cc1ccc(F)cc1)C(=O)c1ccc(-c2ccccc2)[nH]1 (stereo unspecified) | 90 | 10 | -26 | 87* | -23 | -1
Cc1nnc2sc(COc3ccccc3)nn2c1=O | 2 | 15 | -4 | 1 | -7 | 9
O=C(CSc1nnc(-c2cccnc2)o1)OC1CCCCC1 | -3 | -3 | 0 | 9 | -11 | 8
CCCC(C)NS(=O)(=O)c1ccccc1 (stereo unspecified) | -59* | 1 | -5 | -68 | -2 | -4
Cc1c(C(=O)Nc2ccccc2)csc1-c1ccccc1 | 28 | 4 | 14 | 61* | 2 | 2

Screens (PubChem BioAssay)
